These results are taken from ChEMBL document CHEMBL1138838, “Design, chemical synthesis, and biological evaluation of thiosaccharide analogues of morphine- and codeine-6-glucuronide” (J Med Chem, 2004).

Molecules are shown by their SMILES. Active and inactive are the calls of the source. The rule behind the calls is not given here.

Assay [1] is described as follows: Maximum efficacy for [35S]GTP-gamma-S, binding to Opioid receptor delta 1. In kind it is functional. The method, boiled down:
(§1)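 Membranes from cells expressing the receptor, washed and resuspended in 20 mM Hepes, 10 mM MgCl2, 100 mM NaCl, pH 7.4. 8–15 μg protein incubated 60 min at 25 °C with 50 pM [35S]GTP-γ-S, 10 μM GDP and test compound. Bound label collected on glass fiber filters and counted; EC50 for stimulation of binding.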
In general terms: GTPγS is a poorly hydrolysed GTP analogue; its binding reports G protein activation.

Assay [2] in a line: Inhibition of [3H]DPDPE binding to Opioid receptor delta 1. The method, boiled down: (§2)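 Membranes from cells expressing the receptor, homogenized and washed in Tris, resuspended in 50 mM Tris pH 7.5. Incubated 60–120 min at 25 °C with [3H]DAMGO (mu), [3H]DPDPE (delta) or [3H]U69593 (kappa), about 15–30 μg protein. Filtration on glass fiber filters, scintillation counting. IC50 from at least six test concentrations; Ki by Cheng–Prusoff.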

Assay [3] is described as follows: Stimulation of [35S]GTP-gamma-S, binding at Opioid receptor kappa; no activity. In kind it is functional. The method, boiled down:
as §1

Assay [4] is described as follows: Inhibition of [3H]DAMGO binding to Opioid receptor mu 1. The method, boiled down: as §2
Assay [5] in a line: Inhibition of [3H]U-69593 binding to Opioid receptor kappa 1. The method, boiled down: as §2
Assay [6] can be described thus: Maximum efficacy for [35S]GTP-gamma-S, binding to Opioid receptor kappa 1; no activity. In kind it is functional. The method, boiled down: as §1
Assay [7] is described as follows: Maximum efficacy for [35S]GTP-gamma-S, binding to Opioid receptor mu 1. In kind it is functional. The method, boiled down:
as §1

Assay [8] is described as follows: Maximum efficacy for [35S]GTP-gamma-S, binding to Opioid receptor kappa 1. In kind it is functional. The method, boiled down:
as §1

Assay [9] can be described thus: Maximum efficacy for [35S]GTP-gamma-S, binding to Opioid receptor kappa 1; not active. In kind it is functional. The method, boiled down:
as §1

Assay [10] in a line: Stimulation of [35S]GTP-gamma-S, binding at Opioid receptor kappa 1; not active. In kind it is functional. The method, boiled down:
as §1

Assay [11] in a line: Stimulation of [35S]GTP-gamma-S, binding at Opioid receptor mu1; not active. In kind it is functional. The method, boiled down:
as §1

Assay [12] can be described thus: Maximum efficacy for [35S]GTP-gamma-S, binding to mu opioid receptor; not active. In kind it is functional. The method, boiled down:
as §1

Usually Ki stands for the dissociation constant of the complex between target and ligand, obtained from inhibition or displacement. A higher Ki goes with weaker binding. For `COC(=O)C1OC(SC2C=C[C@H]3[C@H]4Cc5ccc(OC(C)=O)c6c5[C@@]3(CCN4C)[C@H]2O6)C(OC(C)=O)C(OC(C)=O)C1OC(C)=O` (stereo partly drawn), the Emax in [1] was 46.8; in assay [7], 37.8. For the same compound, the Ki in [2] was 528 µM; in assay [4], 100 µM; in [5], 189 µM. In assay [3], the EC50 result is “Not Active”. In assay [6], the Emax entry is “inactive”.

With `CN1CC[C@]23c4c5ccc(O)c4O[C@H]2[C@@H](O)C=C[C@H]3[C@H]1C5`, in [7], the Emax was 93.

As to `COC(=O)C1OC(SC2C=C[C@H]3[C@H]4Cc5ccc(OC)c6c5[C@@]3(CCN4C)[C@H]2O6)C(OC(C)=O)C(OC(C)=O)C1OC(C)=O` (stereo partly drawn), the figures for the Emax in assay [8], in [1] and in [7] were 24.3, 64.3 and 19.3, respectively. Also, the Ki was found to be 438 µM in assay [2], 64 µM in assay [4] and 499 µM in assay [5].

With `CC(=O)OC1C(SC2C=C[C@H]3[C@H]4Cc5ccc(O)c6c5[C@@]3(CCN4C)[C@H]2O6)OC(C(=O)O)C(OC(C)=O)C1OC(C)=O` (stereo partly drawn), the Emax is 78.7 in assay [1] and 46.6 in [7]. The Ki is 31.4 µM in assay [2], 8.7 µM in assay [4] and 288 µM in [5]. In addition, the Emax result in [9] is “inactive”. The EC50 result in assay [10] is on record as “Not Active”.

`COc1ccc2c3c1O[C@H]1C(SC4OC(C(=O)O)C(OC(C)=O)C(OC(C)=O)C4OC(C)=O)C=C[C@H]4[C@@H](C2)N(C)CC[C@]314` (stereo partly drawn): the EC50 entry in assay [11] and in assay [10] was “Not Active” each time. Further, the Emax in assay [1] turned out to be 44.2. Besides, the Ki in [2] was 2680 µM; in assay [4], 463 µM; in [5], over 10000 µM. Besides, the Emax result in assay [9] and in assay [12] was “inactive” in each case.

On to `CC(=O)OC1C(CO)OC(SC2C=C[C@H]3[C@H]4Cc5ccc(O)c6c5[C@@]3(CCN4C)[C@H]2O6)C(OC(C)=O)C1OC(C)=O` (stereo partly drawn), for which the Emax was 42.5 in assay [8], 51.5 in assay [1] and 64.5 in [7]. The Ki in assay [2] was determined as 56.2 µM; in assay [4], 5.4 µM; in [5], 136 µM.

Turning to `CN1CC[C@]23c4c5ccc(O)c4O[C@H]2[C@@H](O[C@@H]2O[C@H](C(=O)O)[C@@H](O)[C@H](O)[C@H]2O)C=C[C@H]3[C@H]1C5` [MORPHINE GLUCURONIDE], the Emax is 80 in assay [1] and 45 in assay [7]. The Ki in [2] stood at 170 µM; in assay [4], 12.9 µM; in assay [5], 4060 µM. The Emax entry in assay [6] was “inactive”.

For `CC(=O)OCC1OC(SC2C=C[C@H]3[C@H]4Cc5ccc(O)c6c5[C@@]3(CCN4C)[C@H]2O6)C(OC(C)=O)C(OC(C)=O)C1OC(C)=O` (stereo in doubt; 5e) [listing 1 of 2 here], the Ki in assay [2] came out at 19.5 µM; in assay [5], 2970 µM.

Turning to `COC(=O)C1OC(SC2C=C[C@H]3[C@H]4Cc5ccc(O)c6c5[C@@]3(CCN4C)[C@H]2O6)C(OC(C)=O)C(OC(C)=O)C1OC(C)=O` (stereo partly drawn), the Emax in [8] was found to be 23.5; in assay [1], 104; in [7], 88.3. For the same compound, the figures for the Ki in assay [2], in assay [4] and in [5] were 15.6 µM, 5.4 µM and 11 µM, respectively.

In the case of `CC(=O)OCC1OC(SC2C=C[C@H]3[C@H]4Cc5ccc(O)c6c5[C@@]3(CCN4C)[C@H]2O6)C(OC(C)=O)C(OC(C)=O)C1OC(C)=O` (stereo in doubt; 5e) [listing 2 of 2 here], the Emax was determined as 26.5 in [8], 45.5 in [1] and 76 in assay [7].

`CC(=O)OCC1OC(SC2C=C[C@H]3[C@H]4Cc5ccc(OC(C)=O)c6c5[C@@]3(CCN4C)[C@H]2O6)C(OC(C)=O)C(OC(C)=O)C1OC(C)=O` (stereo partly drawn): the Emax was found to be 36.9 in assay [8], 39.3 in [1] and 44.1 in assay [7]. Also, the Ki in [2] was 762 µM; in assay [4], 305 µM; in assay [5], 1390 µM.
